One data set deals with Norwalk virus. The data set is described as follows: Antiviral activity against Norwalk virus infected in human HG23 cells assessed as inhibition of viral replication after 24 hrs by qRT-PCR. It is filed as functional. Conditions: HG23, 24 h, read-out: ED50 (the source's name). In a few lines:
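HG23 cells (Norwalk virus replicon-bearing), one day old at 80–90% confluence, exposed to graded compound levels from 0 (mock-DMSO) to 10 µM. NV genome quantified by qRT-PCR; ED50 for genome levels taken at 24 h post-treatment. Values averaged over at least two independent experiments, mean ± standard deviation.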
For orientation: In qPCR the cycle at which signal appears reflects the starting amount.

Data set [1] is described as follows: Cytotoxicity against human HG23 cells after 48 hrs. It is filed as cell-based. The settings on record: read-out: TD50. An outline of the steps: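 Replicon-harboring HG23 cells exposed to graded compound levels from 0 (mock-DMSO) to 320 µM for 48 h. Viability read with a commercial cell cytotoxicity assay kit, and the median toxic dose (TD50) was calculated from it.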

These results are taken from ChEMBL document CHEMBL1833900, “Potent inhibition of Norwalk virus by cyclic sulfamide derivatives” (Bioorg Med Chem, 2011).

Each structure is given as a SMILES string.

`CCCCc1ccc(CN2CCNS2(=O)=O)cc1`: the EC50 with Norwalk virus was greater than 10 µM. Consider `O=S1(=O)N(CCN2CCOCC2)CCN1Cc1cccc(Oc2ccccc2)c1`, for which, in data set [1], the CC50 at 48 h worked out at 49 µM. Take `O=S1(=O)NCCN1Cc1cccc(Oc2ccccc2)c1`: in the data set on Norwalk virus, the EC50 worked out at 4.1 µM. Besides, the CC50 at 48 h in data set [1] came out at 50 µM. Take `O=S1(=O)NCCN1Cc1cccc(Oc2ccc(F)cc2)c1`: in the data set with Norwalk virus, the EC50 was greater than 10 µM. Besides, the CC50 at 48 h in data set [1] is 98 µM. In the same order, the values of `O=S1(=O)NCCN1Cc1cccc(OCc2ccccc2)c1` are 5.2 µM and 18 µM.

For the compound `O=S1(=O)NCCN1Cc1cccc(O)c1`, in the data set with Norwalk virus, the EC50 was greater than 10 µM. In the case of `O=S1(=O)NCCN1Cc1ccc(Oc2ccccc2)cc1`, the EC50 in the data set with Norwalk virus is 5.8 µM. Moreover, the CC50 at 48 h in data set [1] worked out at 57 µM. The corresponding values for `CCCOc1ccc(CN2CCNS2(=O)=O)cc1` are 5.2 µM and 96 µM. As for `O=S1(=O)NCCN1Cc1ccc(OCc2ccccc2)cc1`, the EC50 in the data set on Norwalk virus turned out to be 9.8 µM. In data set [1], the CC50 at 48 h came out at 159 µM.

Regarding `CCOc1ccc(CN2CCNS2(=O)=O)cc1`, in the data set on Norwalk virus, the EC50 is greater than 10 µM. Consider `CC(C)Oc1ccc(CN2CCNS2(=O)=O)cc1`, for which the EC50 with Norwalk virus is greater than 10 µM. `CCCCOc1ccc(CN2CCNS2(=O)=O)cc1`: the EC50 with Norwalk virus was determined as 9.5 µM. For the compound `CCCc1ccc(CN2CCNS2(=O)=O)cc1`, the EC50 in the data set with Norwalk virus is greater than 10 µM. The same measure, in the same setting: for `CC(C)Cc1ccc(CN2CCNS2(=O)=O)cc1` the value was 9.7 µM. Still for that read-out and setting: for `CSc1ccc(CN2CCNS2(=O)=O)cc1` the value was greater than 10 µM.

Turning to `O=S1(=O)NCCN1Cc1ccc(OC(F)(F)F)cc1`, the EC50 with Norwalk virus was greater than 10 µM.

Regarding `O=S1(=O)NCCN1Cc1cccc(OC(F)(F)F)c1`, in the data set on Norwalk virus, the EC50 was greater than 10 µM. As to `O=S1(=O)NCCN1Cc1cccc(Cl)c1`, the EC50 with Norwalk virus is greater than 10 µM. Consider `COc1cccc(CN2CCNS2(=O)=O)c1`, for which the EC50 with Norwalk virus was greater than 10 µM.

In the case of `COc1ccc(CN2CCNS2(=O)=O)cc1`, the EC50 with Norwalk virus was greater than 10 µM. Same read-out and setting: for `O=S1(=O)NCCN1Cc1ccc(Cl)cc1` the value was greater than 10 µM; for `CC(C)(C)OC(=O)N1CCN(Cc2cn(Cc3ccccc3)nn2)S1(=O)=O`, greater than 10 µM; for `COc1ccc(Cn2cc(CN3CCN(C(=O)OC(C)(C)C)S3(=O)=O)nn2)cc1`, 9.8 µM. Regarding `O=S1(=O)NCCN1Cc1cn(Cc2ccccc2)nn1`, the EC50 in the data set with Norwalk virus is greater than 10 µM. Turning to `COc1ccc(Cn2cc(CN3CCNS3(=O)=O)nn2)cc1`, the EC50 with Norwalk virus is greater than 10 µM.

For the compound `O=S1(=O)NCCN1CC1CCCN(Cc2ccccc2)C1` (configuration not stated), in the data set on Norwalk virus, the EC50 is greater than 10 µM. As for `COC(=O)CN1CCN(Cc2cccc(Oc3ccccc3)c2)S1(=O)=O`, in the data set on Norwalk virus, the EC50 is greater than 10 µM. Consider `COC(=O)CCN1CCN(Cc2cccc(Oc3ccccc3)c2)S1(=O)=O`, for which, in the data set on Norwalk virus, the EC50 was greater than 10 µM. Regarding `COC(=O)CCCN1CCN(Cc2cccc(Oc3ccccc3)c2)S1(=O)=O`, the EC50 in the data set on Norwalk virus was greater than 10 µM. Consider `COC(=O)CCCCN1CCN(Cc2cccc(Oc3ccccc3)c2)S1(=O)=O`, for which, in the data set with Norwalk virus, the EC50 turned out to be 9.7 µM. Further, the CC50 at 48 h in data set [1] is 46 µM. For `COC(=O)CCCCCCN1CCN(Cc2cccc(Oc3ccccc3)c2)S1(=O)=O`, the EC50 with Norwalk virus was greater than 10 µM. On to `COC(=O)c1ccc(CN2CCN(Cc3cccc(Oc4ccccc4)c3)S2(=O)=O)cc1`, for which the EC50 in the data set with Norwalk virus was greater than 10 µM.

As to `O=C(O)CN1CCN(Cc2cccc(Oc3ccccc3)c2)S1(=O)=O`, the EC50 in the data set on Norwalk virus came out at 7.8 µM. The CC50 at 48 h in data set [1] was 48 µM. Take `O=C(O)CCN1CCN(Cc2cccc(Oc3ccccc3)c2)S1(=O)=O`: in the data set on Norwalk virus, the EC50 is greater than 10 µM. Take `O=C(O)CCCN1CCN(Cc2cccc(Oc3ccccc3)c2)S1(=O)=O`: the EC50 in the data set with Norwalk virus was greater than 10 µM.

`O=C(O)CCCCN1CCN(Cc2cccc(Oc3ccccc3)c2)S1(=O)=O`: the EC50 with Norwalk virus came to 6.1 µM. Besides, in data set [1], the CC50 at 48 h was found to be 100 µM. In the case of `O=C(O)CCCCCCN1CCN(Cc2cccc(Oc3ccccc3)c2)S1(=O)=O`, in the data set with Norwalk virus, the EC50 was greater than 10 µM. Still for that read-out and setting: for `O=C(O)c1ccc(CN2CCN(Cc3cccc(Oc4ccccc4)c3)S2(=O)=O)cc1` the value was greater than 10 µM; for `CN1CCN(Cc2cccc(Oc3ccccc3)c2)S1(=O)=O`, greater than 10 µM; for `CCN1CCN(Cc2cccc(Oc3ccccc3)c2)S1(=O)=O`, greater than 10 µM.

Consider `N#CCN1CCN(Cc2cccc(Oc3ccccc3)c2)S1(=O)=O`, for which the EC50 in the data set with Norwalk virus was greater than 10 µM. Turning to `O=S1(=O)N(Cc2ccccc2)CCN1Cc1cccc(Oc2ccccc2)c1`, the EC50 in the data set with Norwalk virus was greater than 10 µM. On to `O=S1(=O)N(Cc2ccc(F)cc2)CCN1Cc1cccc(Oc2ccccc2)c1`, for which the EC50 in the data set with Norwalk virus is greater than 10 µM. On to `O=S1(=O)N(Cc2cccnc2)CCN1Cc1cccc(Oc2ccccc2)c1`, for which, in the data set on Norwalk virus, the EC50 turned out to be 8.1 µM. Besides, the CC50 at 48 h in data set [1] was 53 µM. In the case of `NC(=O)CN1CCN(Cc2cccc(Oc3ccccc3)c2)S1(=O)=O`, the EC50 with Norwalk virus was greater than 10 µM.

Regarding `O=S1(=O)N(CCN2CCCCC2)CCN1Cc1cccc(Oc2ccccc2)c1`, in the data set with Norwalk virus, the EC50 amounted to 4.3 µM. The CC50 at 48 h in data set [1] amounted to 9.8 µM.
